Data on 6 compounds can be found in PMC9540497 (Clinical Pharmacology and Therapeutics, 2022).

Read-outs that look alike come from different tables or passages of the source.

The format of data set [1] is in vivo, human. The conditions noted are these: for AUC(0-inf) / Cmax / Tmax / half-life: female, human, plasma, oral; for AUC(0-inf): AUC0–inf; for AUC(0-inf) / Cmax: mean (CV%); for Tmax: median (minimum, maximum); for half-life: t 1/2, mean (CV%). The method in brief:
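Healthy women received a single oral contraceptive dose (0.03 mg EE, 3 mg DRSP) fed on days 1, 8 and 18, with test compound 600 mg once daily on days 8–23. Blood was drawn predose and at 0.5–120 h postdose. EE and DRSP were measured by validated UHPLC-MS/MS (LLOQ 2.5 pg/mL and 0.5 ng/mL). LS geometric mean ratios (90% CI) of ln Cmax and AUC0–inf came from a mixed model (day fixed, subject random).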

Data set [2] has as its target T1, CYP3A4 (Homo sapiens, UniProt P08684). The conditions noted are these: cited from earlier work.
The target of data set [3] is T2, SULT1E1 (Homo sapiens, UniProt P49888).
T2 sequence (P49888 1-294): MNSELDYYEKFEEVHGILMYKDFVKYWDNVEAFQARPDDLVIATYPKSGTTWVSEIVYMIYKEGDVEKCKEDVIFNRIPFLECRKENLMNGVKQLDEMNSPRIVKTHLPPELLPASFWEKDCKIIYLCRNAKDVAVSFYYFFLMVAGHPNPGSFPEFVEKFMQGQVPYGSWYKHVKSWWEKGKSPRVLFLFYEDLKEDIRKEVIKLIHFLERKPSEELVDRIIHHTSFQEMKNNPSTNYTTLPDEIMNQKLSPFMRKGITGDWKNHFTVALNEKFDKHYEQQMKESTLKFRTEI
The data set is described as follows: SULT1E1 in vitro inhibition test. The class given is biochemical. The method in brief:
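Recombinant human SULT1E1 expressed in E. coli was incubated with EE 5 nM as substrate. Test compound was tested at 0.8, 2, 8, 20, 80 and 200 µM, with quercetin 0.5 µM as positive control and a DMSO solvent control. Metabolite formation was read by UHPLC-MS/MS peak area, and activity was expressed relative to solvent control (n = 3). IC50 came from a sigmoidal fit; tentative Ki came from Cheng–Prusoff assuming competitive inhibition and substrate concentration equal to Km.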

For another data set, the target named is T3, UGT1A1 (Homo sapiens, UniProt P22309).
T3 sequence (P22309 26-533): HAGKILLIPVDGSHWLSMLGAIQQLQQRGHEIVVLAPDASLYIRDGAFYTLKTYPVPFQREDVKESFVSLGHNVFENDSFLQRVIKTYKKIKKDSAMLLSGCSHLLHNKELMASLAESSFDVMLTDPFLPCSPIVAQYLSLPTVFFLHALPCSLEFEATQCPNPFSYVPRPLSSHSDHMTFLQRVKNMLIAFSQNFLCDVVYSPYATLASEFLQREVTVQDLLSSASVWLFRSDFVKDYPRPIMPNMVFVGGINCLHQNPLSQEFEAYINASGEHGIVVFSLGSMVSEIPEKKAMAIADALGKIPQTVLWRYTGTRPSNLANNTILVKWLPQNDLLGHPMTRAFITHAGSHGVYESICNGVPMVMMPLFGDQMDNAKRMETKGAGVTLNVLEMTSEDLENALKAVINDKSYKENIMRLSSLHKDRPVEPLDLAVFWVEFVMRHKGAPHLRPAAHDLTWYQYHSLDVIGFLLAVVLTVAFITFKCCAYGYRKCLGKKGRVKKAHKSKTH
It counts as in vivo. The conditions noted are these: 600 mg q.d.; day 18 vs day 1; three subjects.

Data set [4] deals with T1, CYP3A4. The conditions noted are these: in vitro studies; cited from earlier work.
The nature of the next data set: Safety and tolerability. The class given is in vivo, human. The conditions noted are these: 600 mg q.d. with oral contraceptive, healthy women. The method in brief: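 Throughout the study in healthy women, TEAEs, serious TEAEs and TEAEs leading to discontinuation were monitored, covering oral contraceptive alone and co-administration with test compound 600 mg q.d. Intensity (mild/moderate) and investigator-judged relatedness were recorded. Clinical laboratory parameters, vital signs and ECG were also assessed.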

Data set [5] deals with T2, SULT1E1. The class given is in vivo. The conditions noted are these: 600 mg q.d.; day 18 vs day 1; three subjects. An outline of the steps:
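Plasma from three subjects, sampled on day 1 (oral contraceptive alone) and day 18 (with test compound 600 mg q.d.), was split into duplicate aliquots. One aliquot was hydrolysed with purified arylsulfatase and the other with genetically modified β-glucuronidase, in 1 M Tris-HCl pH 8.0 buffer (stock), at 50°C for 1 h. Total EE was measured by LC-MS/MS. EE AUClast with and without hydrolysis was computed by linear-up/log-down trapezoids.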

The target of data set [6] is T1, CYP3A4. The data set is described as follows: In vitro CYP3A4 inhibition and induction by ziritaxestat and predictions from it. It counts as in vitro ADME. The conditions noted are these: data on file.
[7] abbreviates: OC + ziritaxestat 600 mg q.d. (day 8, SD), n = 14.
Where [8] appears, read: OC + ziritaxestat 600 mg q.d. (day 18, MD), n = 13.
Where [9] appears, read: day 18 test vs. day 1 reference, ziritaxestat 600 mg q.d.

T1 sequence (P08684 whole entry): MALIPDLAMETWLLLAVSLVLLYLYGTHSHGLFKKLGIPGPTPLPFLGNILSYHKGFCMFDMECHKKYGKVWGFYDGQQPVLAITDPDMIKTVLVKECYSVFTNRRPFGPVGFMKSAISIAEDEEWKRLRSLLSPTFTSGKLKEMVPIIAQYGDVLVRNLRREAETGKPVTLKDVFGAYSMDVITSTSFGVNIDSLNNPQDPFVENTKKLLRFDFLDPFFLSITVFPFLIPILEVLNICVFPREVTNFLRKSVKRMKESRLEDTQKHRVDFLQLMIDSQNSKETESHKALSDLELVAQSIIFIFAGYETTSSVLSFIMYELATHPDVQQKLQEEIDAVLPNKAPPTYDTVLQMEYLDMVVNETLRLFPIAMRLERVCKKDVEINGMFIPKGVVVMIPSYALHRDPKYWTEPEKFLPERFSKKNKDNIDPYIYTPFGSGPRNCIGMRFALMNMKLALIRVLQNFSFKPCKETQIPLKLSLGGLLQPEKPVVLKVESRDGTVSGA

Regarding `C[C@]12CCC(=O)C=C1[C@@H]1C[C@@H]1[C@H]1[C@@H]3[C@@H]4C[C@@H]4[C@@]4(CCC(=O)O4)[C@@]3(C)CC[C@@H]12` [Drospirenone, drospirenone], in data set [1] (setting [7]), the AUC(0-inf) was 686 ng·h/mL, the Cmax was 21.4 ng/mL, the Tmax turned out to be 2.5 h and the half-life was 2680 min. In data set [1] (setting [8]), the AUC(0-inf) was 708 ng·h/mL, the Cmax is 22.6 ng/mL, the time of peak concentration (Tmax) was 4 h and the half-life was 2600 min. In data set [1] (OC alone (day 1), n = 15), the AUC(0-inf) was 574 ng·h/mL, the Cmax came out at 20.7 ng/mL and the half-life was 2340 min.
For the compound `C#C[C@]1(O)CC[C@H]2[C@@H]3CCc4cc(O)ccc4[C@H]3CC[C@@]21C` [Ethinyl estradiol, ethinyl estradiol], in data set [1] (setting [9]), the “increase of AUC0–inf on co-administration with ziritaxestat” value was 2.4 fold and the “increase of Cmax on co-administration with ziritaxestat” value is listed as 2.8 fold. Besides, in data set [1] (setting [7]), the AUC(0-inf) was determined as 2.02 ng·h/mL, the Cmax was determined as 0.122 ng/mL and the half-life is 1810 min. Also, in data set [1] (setting [8]), the AUC(0-inf) turned out to be 2.18 ng·h/mL. Further, in data set [1] (OC alone (day 1), n = 15, fed), the AUC(0-inf) was 0.967 ng·h/mL. For the same compound, in data set [1] (OC alone (day 1), n = 15), the peak level (Cmax) was 0.047 ng/mL and the half-life is 1320 min.
For the compound `CC(C)(C)NC(=O)N[C@H](C(=O)N1C[C@H]2[C@@H]([C@H]1C(=O)NC(CC1CCC1)C(=O)C(N)=O)C2(C)C)C(C)(C)C` (some centres unmarked) [boceprevir], at CYP3A4 [2] (strong CYP3A4 inhibition), the “increase in DRSP exposure on co-administration” value is on record as 100%.
As to `O=c1c(O)c(-c2ccc(O)c(O)c2)oc2cc(O)cc(O)c12` [quercetin, Quercetin], the inhibition at 0.5 µM on SULT1E1 [3] (read-out: inhibition of SULT1E1) worked out at 66%.
Turning to `C[C@@H](c1ncncc1F)[C@](O)(Cn1cncn1)c1ccc(F)cc1F` [voriconazole], on CYP3A4 [2] (strong CYP3A4 inhibitor co-administered), the “increase of the systemic exposure of EE on co-administration” value is 60%.
Take `CCc1nc2c(C)cc(N3CCN(CC(=O)N4CC(O)C4)CC3)cn2c1N(C)c1nc(-c2ccc(F)cc2)c(C#N)s1` [ziritaxestat]: the IC50 at SULT1E1 [3] is less than 800 nM. Besides, the “effect on EE glucuronidation in vivo (in words)” value at UGT1A1 was “potential weak inhibitory effect”. Besides, the “CYP3A4 induction and inhibition in vitro (in words)” value on CYP3A4 [4] was “weak inducer and inhibitor”. The “tolerability (in words)” value in the data set “Safety and tolerability” is reported as “generally well tolerated”. Further, the “effect on EE sulfation in vivo (in words)” value on SULT1E1 [5] was “potent inhibitor of sulfation”. Besides, the “mode of CYP3A4 inhibition” value on CYP3A4 [6] is “competitive and reversible”.

A word on the AUC(0-inf): it is total exposure, with the tail of the curve extrapolated. One may read the Cmax as the peak of the concentration-time curve. Broadly, the Tmax is the time from dosing to the highest level. The half-life is the time in which the quantity being followed falls by half. A word on the inhibition: it is the change of the read-out against control, counted positive when it falls. Broadly, the IC50 is the concentration that gives 50% inhibition. Higher therefore signals weaker potency in that assay.
